According to ChEMBL document CHEMBL5104224, “Alkyltriphenylphosphonium turns naphthoquinoneimidazoles into potent membrane depolarizers against mycobacteria” (RSC Med Chem, 2022):

Key:
[1] = Aqueous solubility of compound at pH 7.4 measured after 24 hrs; format: physicochemical; details: buffer
Outline: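 Stock in DMSO diluted to 100 μM in Universal buffer pH 7.4 with 1% DMSO. Agitated on filter plates for 24 h at 25°C, then filtered and the filtrate diluted with acetonitrile. Concentration read by UV absorbance against calibration curves made in buffer/acetonitrile 80:20. At least 3 occasions, using different stocks.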

[2] = Selectivity index, ratio of IC50 for cytotoxicity against African green monkey Vero E6 cells to MIC50 for antimycobacterial activity against Mycobacterium bovis BCG ATCC 35734; format: toxicity, cell-based, Vero C1008; details: read-out: Selectivity Index
[3] = Selectivity index, ratio of IC50 for cytotoxicity against African green monkey Vero E6 cells to MIC50 for antimycobacterial activity against Mycobacterium tuberculosis H37Rv ATCC 27294; format: toxicity, cell-based, Vero C1008; details: read-out: Selectivity Index
Outline: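 SI is the ratio of a Vero E6 IC50 to an H37Rv MIC50. Vero E6 cells in DMEM + 10% heat-inactivated FBS, 1% penicillin; 30,000 cells/well, 24 h adherence, then compound for 48 h (0.5% DMSO), 37°C, 5% CO2. MTS read at 490 nm after 3 h; IC50 from sigmoidal viability fit, ≥3 determinations. MIC50 by broth dilution: 50% growth inhibition versus drug-free control.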

Row | Compound | solubility at 24 h [1] [µM] | selectivity ratio [2] | selectivity ratio [3]
1 | CCCCCCCCn1c2c([n+](CCCC)c1C)C(=O)c1ccccc1C2=O.[Br-] | 118 |  | 
2 | CCCCn1c2c([n+](C3CCC4(CCCCC4)CC3)c1C)C(=O)c1ccccc1C2=O.[Br-] | 118 |  | 
3 | Cc1nc2c(n1CCCCCCCCCCC[P+](C1CCCCC1)(C1CCCCC1)C1CCCCC1)C(=O)c1ccccc1C2=O |  | 7 | 
4 | Cc1nc2c(n1CCCCCCCCCCC[P+](c1ccccc1)(c1ccccc1)c1ccccc1)C(=O)c1ccccc1C2=O |  | 11 | 5
5 | Cc1nc2c(n1CCCCCCCCC[P+](c1ccccc1)(c1ccccc1)c1ccccc1)C(=O)c1ccccc1C2=O |  | 21 | 34
